Screening results from PubChem BioAssay.
This is a sample that favours compounds with a hit; in the whole collection about 3.8% have one here.
FGF22 binding – shifts melting point of recombinant human FGF22. Q9HCT0. recombinant FGF22 thermal shift, SYPRO orange fluorescence; percent of sucrose octasulfate shift, DMSO zero. activity (Tm shift, normalised), % at 9.99 µM. hit rate 1.5% among 340,000;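 active = mean Tm shift, scaled 0 neutral to 100 positive control, at about 1.3% or above, every replicate too, limit read from the data; inconclusive = no clear call, values can overlap the other calls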
Target sequence (Q9HCT0 whole entry, looked up): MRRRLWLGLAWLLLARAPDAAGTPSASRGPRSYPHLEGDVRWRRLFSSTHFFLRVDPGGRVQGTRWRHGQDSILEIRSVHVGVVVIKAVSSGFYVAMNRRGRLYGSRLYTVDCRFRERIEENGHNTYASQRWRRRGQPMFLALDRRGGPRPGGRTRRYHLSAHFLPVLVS
DENV2 CPE rescue – inhibitors of DENV2 cytopathic effect. CPE inhibition, % at 9.99 µM. DENV2-infected cells, cytopathic effect rescue, plate reader. AID 651640. hit rate 1.7% among 350,000; in the data active = CPE inhibition above about 20%, passing the limit was not always enough; inconclusive = no clear call, values can overlap the other calls; tested in BHK-21 cells;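 note: 0% = median of neutral control wells and 100% = median of positive control wells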
SIRT5 inh – sirtuin-5 (human) deacylase inhibition; Purified SirT5, succinyl-peptide AMC, trypsin-coupled fluorescence; inhibition, % at 15 µM; hit rate 1.1% among 330,000; AID 652115; in the data active = inhibition above about 15%; inconclusive = no clear call, values can overlap the other calls
Target sequence (Q9NXA8 whole entry, looked up): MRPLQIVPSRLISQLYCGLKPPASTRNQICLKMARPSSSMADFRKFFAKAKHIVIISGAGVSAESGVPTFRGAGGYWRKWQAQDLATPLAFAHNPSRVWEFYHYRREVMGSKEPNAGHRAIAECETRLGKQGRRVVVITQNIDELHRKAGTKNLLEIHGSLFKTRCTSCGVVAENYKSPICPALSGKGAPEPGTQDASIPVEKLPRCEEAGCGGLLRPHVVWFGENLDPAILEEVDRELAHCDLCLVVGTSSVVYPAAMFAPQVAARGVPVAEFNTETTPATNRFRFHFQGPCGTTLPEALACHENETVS
FN deposit inh – fibronectin deposition inhibition; AID 743247; AH1F fibroblasts, Alexa488-fibronectin deposition fluorescence, overnight; inhibition, % at 12.6 µM; hit rate 0.086% among 350,000;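 active = mean inhibition across replicates of 30% or more, regardless of how many single replicates reach that level; inconclusive = mean under 30% yet at least half of replicates reach 30%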;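 note: positive control wells lacked labelled fibronectin entirely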
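Material – AH1F fibroblast monolayer, labelled fibronectin deposition · Reagent – labelled fibronectin 24 nM · Timing – 1 h adhesion, overnight exposure · Measured by – fluorescence at 485 nm excitation, 525 nm emission · Read-out – inhibition of fibronectin deposition signal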
ARNT-TACC3 inh – disruptors of human ARNT/TACC3 interaction; AlphaScreen His-ARNT PAS-B/GST-TACC3 binding, luminescence; TACC3 fragment carries E629A point mutation; inhibition, % at 9.99 µM; hit rate 0.66% among 390,000;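 active = mean inhibition of replicates at least 50% and at least half of replicates each reaching 50%; inconclusive = half or more replicates reach 50% but mean below 50%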;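 note: 0% = complete ARNT plus TACC3 wells and 100% = ARNT alone without TACC3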
Xi reactivation – X-chromosome reactivation activator | XiGFP mouse fibroblasts, % GFP-positive cells imaging, 3 d; cells co-treated with 5-aza-dC sensitizer; scaled so ellipticine positive control = 100% | activation, % at 7.58 µM | hit rate 0.055% among 360,000;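 active = mean normalized replicate activation at least 10% and every replicate at or above 10%; inconclusive = only one of the two criteria met; inactive = mean below 10% and not all replicates reach 10%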;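 note: 0% = median of on-plate neutral control wells and 100% = ellipticine 6 µM median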
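Material: XiGFP fibroblasts, SV40-immortalized; Buffer or medium: DMEM containing 5-aza-dC; Compound dosing: single point; Times: 3 days compound exposure.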
* = called active by the depositor; ? = inconclusive; / = no result given.

SMILES	FGF22 binding	DENV2 CPE rescue	SIRT5 inh	FN deposit inh	ARNT-TACC3 inh	Xi reactivation
N/C(=N\N=C\c1ccc(O)cc1)c1nonc1N	44*	2	3	1	-1	0
CNC(=O)/C=C/c1cccc(C(F)(F)F)c1	/	?	-1	-10	6	0
c1ccc(COCCCn2cc(-c3ccccc3)nn2)cc1	0	46*	-4	-5	-6	0
CN(C(=O)c1cccc(NC(=O)Cc2ccc(NC(=O)C3CCN(C(=O)C4CC4)CC3)cc2)c1)C1CCCC1	0	47*	0	-9	-1	0
O=C(O)C[C@H]1CC[C@H](NC(=O)Nc2cc(F)ccc2F)[C@@H](CO)O1	0	-4	-2	/	-12	0
O=C(CN1C(=O)CSC1=O)N1CCc2ccccc2C1	/	/	/	/	30*	/
C[C@H]1CC=CCCNC(=O)[C@H](C)N(C)C(=O)c2ccccc2O1 (mixture of isomers)	/	/	/	-1	/	0
O=C(CNC(=O)c1ccccc1F)NCCOc1ccccc1Cl	43*	-2	-4	2	-10	0
Cc1nc(Cc2nnc(SCC(=O)N3c4ccccc4NC(=O)C3(C)C)o2)cs1	43*	-2	/	6	/	0
COc1ccc(CN(C)C[C@H]2Oc3ccc(NC(=O)C4CCCCC4)cc3CC(=O)N([C@@H](C)CO)C[C@@H]2C)cc1	0	-4	17*	/	7	1
Cc1noc(C)c1NC(=O)N(C)C[C@@H]1Oc2ccc(NC(=O)Cc3cn(C)c4ccccc34)cc2C(=O)N([C@H](C)CO)C[C@H]1C	-1	4	11	/	-1	-1
COc1ccc2c3c(n(C)c2c1)[C@@H](CO)N(C(C)=O)CC31CCN(Cc2ccccc2OC)CC1	0	0	1	5	/	0
O=C(OCCc1cc2ccccc2c(=O)o1)c1ccc(C(F)(F)F)cc1	0	12	/	0	-2	0
Cn1c(=S)[nH]c2sc3c(c2c1=O)CCC(C(C)(C)C)C3 (stereo not given)	0	-4	35*	-9	/	0
O=C(NCC[C@H]1CC[C@@H](NS(=O)(=O)c2ccc(Oc3ccccc3)cc2)[C@@H](CO)O1)C1CC1	0	-1	1	-15	0	0
Cc1[nH]nc(-c2ccc(OCc3cnn(-c4ccccc4)c3)cc2O)c1Oc1ccccc1F	/	/	/	/	-5	/
COc1ccc(NC(=O)Nc2ccc3c(c2)CC(=O)N([C@@H](C)CO)C[C@@H](C)[C@H](CN(C)S(C)(=O)=O)O3)cc1	/	30*	/	/	/	0
COc1ccc(CC(=O)NNC(=O)CCC(=O)Nc2cc(C)ccc2C)cc1	44*	1	4	6	-7	0
O=C(Nc1ccccc1C(F)(F)F)c1ccsc1	0	10	-6	/	-7	0
COc1ccc(S(=O)(=O)N(C)C[C@H]2OCCCC[C@@H](C)Oc3ccc(NS(=O)(=O)c4ccc(C)cc4)cc3C(=O)N([C@@H](C)CO)C[C@H]2C)cc1	/	1	24*	/	-1	0
COC(=O)c1cc(-c2c(-c3cc(OC)c(OC)c(OC)c3)noc2C)cc([N+](=O)[O-])c1	0	21*	-5	-17	21	0
NC(=O)c1ncn([C@@H]2O[C@H](C(=O)N[C@H](Cc3c[nH]c4ccccc34)C(=O)N3CCN(CC(=O)N4CCCC4)CC3)[C@@H](O)[C@H]2O)n1	0	21*	-2	4	/	0
Cc1cc(C)n2nc(SCC(=O)N3CCC(C(=O)O)CC3)nc2n1	44*	6	/	0	-6	0
O=C(C[C@@H]1C=C[C@@H](NC(=O)Nc2ccc(C(F)(F)F)cc2)[C@@H](CO)O1)NCc1cccc(F)c1	/	/	/	/	/	0
CN(C(=O)Nc1ccc(F)cc1)[C@H]1C[C@H]2c3[nH]c4ccccc4c3CCN2C(=O)[C@H]1CO	0	44*	1	0	/	0
SMILES	FGF22 binding	DENV2 CPE rescue	SIRT5 inh	FN deposit inh	ARNT-TACC3 inh	Xi reactivation
C[C@@H]1CCCCO[C@@H](CN(C)C(=O)Nc2ccc(F)cc2)[C@H](C)CN([C@@H](C)CO)C(=O)c2cc(NC(=O)Nc3ccc(C(F)(F)F)cc3)ccc2O1	1.4*	3	2	/	/	1
CCCCCCN1C[C@H](n2cc(-c3ccc(F)cc3)nn2)[C@@H](O)C[C@@H]1c1ccccc1	0	93*	-1	-11	/	0
S=c1[nH]c(-c2ccccc2)cn1/N=C/c1ccc(Br)cc1	43*	-6	-1	2	-2	0
CO[C@@H]1CN(C)C(=O)c2cc(NC(=O)NC3CCCC3)ccc2OC[C@@H](C)NC[C@@H]1C	/	/	/	-11	/	0
O=C(CN1CCN(c2ccc(F)cc2)CC1)N1CCOCC1	/	/	/	/	-2	/
COc1ccc2nc(NN=Cc3cccc(C)n3)cc(C)c2c1	0	54*	/	4	/	0
C[C@@H]1CN([C@H](C)CO)C(=O)c2cc(NS(=O)(=O)c3ccc(Cl)cc3)ccc2O[C@@H]1CN(C)Cc1ccccc1	0	42*	7	/	0	-1
O=C(Nc1ccccc1)N1CC(=O)N2[C@H](CO)[C@H](c3ccc(-c4ccc(F)cc4)cc3)[C@H]2C1	/	/	/	/	/	1
O=S(=O)(NCc1ccccc1)c1ccc(Cl)cc1	/	/	/	11	-6	/
CC(C)CC#Cc1cnc2c(c1)C(=O)N([C@@H](C)CO)C[C@@H](C)[C@@H](CN(C)C(=O)C1CCOCC1)O2	0	-7	/	/	/	0
Cc1ccccc1S(=O)(=O)N1CCCCN2[C@H](CO)[C@@H](c3ccc(-c4ccccc4)cc3)[C@@H]2C1	0	-6	19*	/	0	/
CCNC(=O)[C@@H]1[C@@H](CO)[C@@H]2Cn3c(ccc(-c4ccc(F)cc4)c3=O)[C@H]1N2C	0	0	-3	/	-5	1
CO[C@H](CN(C)C(=O)c1cnccn1)[C@@H](C)CN([C@@H](C)CO)S(=O)(=O)c1ccc(Cl)cc1	0	2	/	-1	-1	0
CN1C(=O)c2cc(NC(=O)C3CCCC3)ccc2OC[C@H]2O[C@@H](CC(=O)NCC(F)(F)F)CC[C@H]21	0	-7	-1	-3	9	0
O=C(c1ccccc1)N1CC(=O)N2[C@H](C1)[C@H](c1ccc(C#Cc3ccccc3)cc1)[C@@H]2CO	/	-4	7	/	/	0
O=C(CN(c1ccc2c(c1)OCCO2)S(=O)(=O)c1ccccc1)N1CCN(Cc2ccccc2)CC1	43*	7	1	2	-8	0
